Experimental data as given in ChEMBL document CHEMBL1221204, “Spliceostatin A targets SF3b and inhibits both splicing and nuclear retention of pre-mRNA” (Nat Chem Biol, 2007).
Active and inactive are the calls of the source. The calls are words filed in the database; no cut-off is given here.

How the values were obtained:
HEK-293T [1] = test: Induction of FLAG-tagged p27 expression in HEK293T cells at 100 ng/ml after 14 hrs by Western blotting; format: functional, cell-based; details: Homo sapiens
HeLa [2] = test: Induction of truncated p27 expression in human HeLa cells at 100 ng/ml after 14 hrs in presence of […] proteasome inhibitor MG132; format: functional, cell-based
[3] = target: Cyclin-dependent kinase 2 (Homo sapiens) (UniProt P24941); test: Induction of CDK2 in HEK293T cells transfected with FLAG-tagged p27 at 200 nM by autoradiography; format: cell-based; details: HEK-293T
Method in brief: (§1)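 HEK 293T cells were transfected with pcDNA3.1, FLAG-p27 or FLAG-p27*, or were treated with MeOH, FR901464 (20, 200 nM) or SSA (190 nM). CDK2 was immunoprecipitated and its kinase activity read by autoradiography with histone H1 and (gamma-32P)ATP. Associated proteins were detected by western blotting.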

[4] = target: Cyclin-dependent kinase 2 (Homo sapiens) (UniProt P24941); test: Induction of CDK2 in HEK293T cells transfected with FLAG-tagged truncated p27 at 20 nM by Western blot analysis; format: cell-based; details: HEK-293T; method in brief: as §1
[5] = Half life of the compound in culture medium by HPLC analysis; format: physicochemical
MCF7 [6] = test: Induction of truncated p27 expression in human MCF7 cells at 1 to 100 ng/ml after 14 hrs by immunoblotting; format: functional, cell-based
Method in brief: (§2)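 Human cell lines (HeLa, HEK 293T, MCF7, A549) cultured in DMEM with 10% heat-inactivated FBS. Cells treated with graded FR901464 concentrations for 14 h. Extracts immunoblotted for p27 and the truncated p27* form, with chemiluminescent detection.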

[7] = target: Cyclin-dependent kinase 2 (Homo sapiens) (UniProt P24941); test: Induction of CDK2 in HEK293T cells transfected with FLAG-tagged truncated p27 at 200 nM by autoradiography; format: cell-based; details: HEK-293T; method in brief: as §1
HeLa [8] = test: Induction of CDK4 expression in human HeLa cells at 100 ng/ml after 14 hrs by Western blotting; format: functional, cell-based
[9] = target: Cyclin-dependent kinase 2 (Homo sapiens) (UniProt P24941); test: Induction of CDK2 in HEK293T cells transfected with FLAG-tagged p27 at 20 nM by Western blot analysis; format: cell-based; details: HEK-293T; method in brief: as §1
HeLa [10] = test: Induction of p27 expression in human HeLa cells at 1 to 100 ng/ml after 14 hrs by immunoblotting; format: functional, cell-based; method in brief: as §2
HeLa [11] = test: Induction of p16 expression in human HeLa cells at 100 ng/ml after 16 hrs by Western blotting; format: functional, cell-based
Method in brief: (§3)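 HeLa cells grown in DMEM with 10% FBS and treated with FR901464 at 100 ng ml-1 for 16 h. Lysates prepared by sonication in ice-cold IP buffer with protease inhibitors. Proteins separated by SDS-PAGE and immunoblotted with anti-p16, anti-p21 and anti-p27 antibodies; chemiluminescence detection.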

A549 [12] = test: Induction of truncated p27 expression in human A549 cells at 1 to 100 ng/ml after 14 hrs by immunoblotting; format: functional, cell-based; method in brief: as §2
HeLa [13] = test: Induction of p27 expression in human HeLa cells at 100 ng/ml after 14 hrs in presence of […] proteasome inhibitor MG132; format: functional, cell-based
A549 [14] = test: Induction of p27 expression in human A549 cells at 1 to 100 ng/ml after 14 hrs by immunoblotting; format: functional, cell-based; method in brief: as §2
HeLa [15] = test: Induction of cyclin A expression in human HeLa cells at 100 ng/ml after 14 hrs by Western blotting; format: functional, cell-based
HEK-293T [16] = test: Induction of truncated p27 expression in HEK293T cells at 1 to 100 ng/ml after 14 hrs by immunoblotting; format: functional, cell-based; details: Homo sapiens; method in brief: as §2
HeLa [17] = test: Induction of CDK2 expression in human HeLa cells at 100 ng/ml after 14 hrs by Western blotting; format: functional, cell-based
HEK-293T [18] = test: Induction of p27 expression in HEK293T cells at 1 to 100 ng/ml after 14 hrs by immunoblotting; format: functional, cell-based; details: Homo sapiens; method in brief: as §2
MCF7 [19] = test: Induction of p27 expression in human MCF7 cells at 1 to 100 ng/ml after 14 hrs by immunoblotting; format: functional, cell-based; method in brief: as §2
HeLa [20] = test: Induction of p21 expression in human HeLa cells at 100 ng/ml after 16 hrs by Western blotting; format: functional, cell-based; method in brief: as §3
HeLa [21] = test: Induction of CDK6 expression in human HeLa cells at 100 ng/ml after 14 hrs by Western blotting; format: functional, cell-based
HeLa [22] = test: Induction of p27 expression in human HeLa cells at 100 ng/ml after 16 hrs by Western blotting; format: functional, cell-based; method in brief: as §3
HeLa [23] = test: Induction of truncated p27 expression in human HeLa cells up to 500 nM after 14 hrs by Western blotting; format: functional, cell-based
Method in brief: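 HeLa cells were exposed for 14 h to 1, 3, 10, 30, 100 and 300 ng ml-1. Cell extracts were immunoblotted for p27 and its C-terminally truncated form p27*, with chemiluminescent read-out.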

COS-7 [24] = test: Induction of subcellular localization in truncated p27 in african green monkey COS7 cells at 10 ng/ml after 6 hrs by immunofluorescence assay; format: functional, cell-based; details: Chlorocebus aethiops
COS-7 [25] = test: Induction of subcellular localization in p27 in african green monkey COS7 cells at 10 ng/ml after 6 hrs by immunofluorescence assay; format: functional, cell-based; details: Chlorocebus aethiops
[26] = target: T1, Splicing factor 3B subunit 2 (Homo sapiens) (UniProt Q13435); test: Binding affinity to SAP145 in human HeLa cells at 2 uM by LC-MS/MS analysis; format: cell-based
T1 sequence (whole entry): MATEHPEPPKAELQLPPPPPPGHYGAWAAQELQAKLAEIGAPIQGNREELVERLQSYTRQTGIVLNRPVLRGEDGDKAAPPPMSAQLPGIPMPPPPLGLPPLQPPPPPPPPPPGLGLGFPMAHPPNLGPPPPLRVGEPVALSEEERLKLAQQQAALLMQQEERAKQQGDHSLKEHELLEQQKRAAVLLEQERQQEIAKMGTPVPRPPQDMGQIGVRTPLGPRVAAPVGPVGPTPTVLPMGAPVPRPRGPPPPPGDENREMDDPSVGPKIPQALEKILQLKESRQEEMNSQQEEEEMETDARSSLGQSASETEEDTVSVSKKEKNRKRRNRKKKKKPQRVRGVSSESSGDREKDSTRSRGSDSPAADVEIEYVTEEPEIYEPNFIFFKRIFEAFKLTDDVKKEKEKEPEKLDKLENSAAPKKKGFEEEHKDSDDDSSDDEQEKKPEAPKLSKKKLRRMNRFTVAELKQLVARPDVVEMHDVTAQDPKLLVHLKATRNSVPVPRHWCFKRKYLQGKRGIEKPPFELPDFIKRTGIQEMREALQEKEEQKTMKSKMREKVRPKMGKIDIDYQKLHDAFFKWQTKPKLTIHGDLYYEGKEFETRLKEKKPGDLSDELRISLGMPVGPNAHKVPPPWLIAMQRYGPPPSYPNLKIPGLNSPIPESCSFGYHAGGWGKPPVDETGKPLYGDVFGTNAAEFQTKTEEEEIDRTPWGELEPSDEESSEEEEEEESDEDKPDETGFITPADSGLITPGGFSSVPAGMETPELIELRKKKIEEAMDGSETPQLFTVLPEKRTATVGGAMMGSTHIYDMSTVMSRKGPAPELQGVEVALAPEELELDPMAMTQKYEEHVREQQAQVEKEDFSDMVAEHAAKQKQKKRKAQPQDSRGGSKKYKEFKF

[27] = tested on: SF3b complex (Homo sapiens); test: Binding affinity to SF3b SAP155/SAP145/SAP130 complex in human HeLa cells at 2 uM by Western blotting
HeLa [28] = test: Induction of truncated p27 expression in human HeLa cells at 1 to 1000 nM by Western blot analysis; format: functional, cell-based
[29] = target: Splicing factor 3B subunit 3 (Homo sapiens) (UniProt Q15393); test: Binding affinity to SAP130 in human HeLa cells at 2 uM by LC-MS/MS analysis
Chain of Splicing factor 3B subunit 3 (Homo sapiens) (Q15393 whole entry, looked up): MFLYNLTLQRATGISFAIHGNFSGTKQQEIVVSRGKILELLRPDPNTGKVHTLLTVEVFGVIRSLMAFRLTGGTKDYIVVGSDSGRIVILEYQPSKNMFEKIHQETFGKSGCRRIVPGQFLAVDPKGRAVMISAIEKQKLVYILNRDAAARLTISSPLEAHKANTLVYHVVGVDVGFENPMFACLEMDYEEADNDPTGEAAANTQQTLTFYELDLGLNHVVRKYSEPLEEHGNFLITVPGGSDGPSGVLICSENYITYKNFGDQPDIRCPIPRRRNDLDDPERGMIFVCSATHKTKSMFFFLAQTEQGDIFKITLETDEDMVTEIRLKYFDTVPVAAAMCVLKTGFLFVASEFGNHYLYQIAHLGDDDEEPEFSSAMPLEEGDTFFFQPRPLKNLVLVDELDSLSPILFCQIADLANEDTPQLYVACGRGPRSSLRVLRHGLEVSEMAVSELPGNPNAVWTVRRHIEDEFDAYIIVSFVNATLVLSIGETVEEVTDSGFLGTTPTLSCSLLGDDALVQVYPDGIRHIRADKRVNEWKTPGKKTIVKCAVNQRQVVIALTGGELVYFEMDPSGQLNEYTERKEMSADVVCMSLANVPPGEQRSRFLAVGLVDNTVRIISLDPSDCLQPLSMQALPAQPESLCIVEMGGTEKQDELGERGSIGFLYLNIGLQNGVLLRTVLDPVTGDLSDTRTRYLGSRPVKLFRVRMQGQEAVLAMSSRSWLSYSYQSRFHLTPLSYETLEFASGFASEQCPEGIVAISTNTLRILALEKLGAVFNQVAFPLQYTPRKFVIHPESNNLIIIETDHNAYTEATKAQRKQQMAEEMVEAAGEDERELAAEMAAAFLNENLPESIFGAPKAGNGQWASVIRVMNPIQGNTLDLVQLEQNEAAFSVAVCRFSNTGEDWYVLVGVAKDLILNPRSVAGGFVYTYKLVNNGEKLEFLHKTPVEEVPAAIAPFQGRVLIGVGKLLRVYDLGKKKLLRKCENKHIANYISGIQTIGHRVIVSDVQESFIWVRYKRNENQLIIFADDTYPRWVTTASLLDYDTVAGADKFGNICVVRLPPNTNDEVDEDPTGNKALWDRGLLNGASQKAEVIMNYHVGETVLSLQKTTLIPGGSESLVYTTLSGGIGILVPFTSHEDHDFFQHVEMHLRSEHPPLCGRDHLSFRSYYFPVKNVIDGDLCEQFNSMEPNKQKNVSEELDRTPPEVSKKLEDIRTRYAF

[30] = target: Splicing factor 3B subunit 1 (Homo sapiens) (UniProt O75533); test: Binding affinity to SAP155 in human HeLa cells at 2 uM by LC-MS/MS analysis
Chain of Splicing factor 3B subunit 1 (Homo sapiens) (O75533 whole entry, looked up): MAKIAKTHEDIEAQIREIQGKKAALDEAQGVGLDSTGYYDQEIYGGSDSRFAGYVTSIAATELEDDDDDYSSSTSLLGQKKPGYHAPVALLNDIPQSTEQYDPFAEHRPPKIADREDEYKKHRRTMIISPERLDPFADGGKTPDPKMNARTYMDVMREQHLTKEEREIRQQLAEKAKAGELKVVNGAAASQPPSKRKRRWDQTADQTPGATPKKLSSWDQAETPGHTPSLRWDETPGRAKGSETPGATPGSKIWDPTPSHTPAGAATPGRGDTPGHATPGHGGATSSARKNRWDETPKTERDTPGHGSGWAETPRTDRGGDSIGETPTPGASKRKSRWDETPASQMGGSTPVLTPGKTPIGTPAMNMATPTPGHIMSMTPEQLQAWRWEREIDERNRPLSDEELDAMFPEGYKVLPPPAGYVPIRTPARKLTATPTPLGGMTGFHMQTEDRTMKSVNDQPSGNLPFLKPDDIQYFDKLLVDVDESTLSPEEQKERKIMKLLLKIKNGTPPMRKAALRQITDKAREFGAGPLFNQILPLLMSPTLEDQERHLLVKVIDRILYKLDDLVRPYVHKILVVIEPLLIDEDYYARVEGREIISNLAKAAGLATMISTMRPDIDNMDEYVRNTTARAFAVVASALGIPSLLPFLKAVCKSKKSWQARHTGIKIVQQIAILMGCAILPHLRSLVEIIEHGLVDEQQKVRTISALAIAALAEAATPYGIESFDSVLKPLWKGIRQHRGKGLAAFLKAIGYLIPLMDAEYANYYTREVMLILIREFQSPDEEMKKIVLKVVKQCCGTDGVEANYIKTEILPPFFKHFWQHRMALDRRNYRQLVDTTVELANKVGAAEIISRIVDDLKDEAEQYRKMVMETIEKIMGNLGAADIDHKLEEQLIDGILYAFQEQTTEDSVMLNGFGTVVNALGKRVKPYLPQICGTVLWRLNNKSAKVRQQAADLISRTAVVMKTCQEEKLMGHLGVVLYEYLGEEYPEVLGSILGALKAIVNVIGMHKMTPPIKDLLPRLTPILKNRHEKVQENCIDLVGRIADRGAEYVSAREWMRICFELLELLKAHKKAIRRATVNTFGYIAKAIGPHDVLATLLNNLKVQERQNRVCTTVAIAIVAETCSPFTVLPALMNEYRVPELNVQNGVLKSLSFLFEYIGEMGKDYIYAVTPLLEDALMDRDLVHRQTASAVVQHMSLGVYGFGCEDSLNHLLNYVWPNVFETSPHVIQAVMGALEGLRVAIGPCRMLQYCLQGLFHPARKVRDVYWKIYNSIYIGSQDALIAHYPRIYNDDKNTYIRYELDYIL

Q: For `CC(=O)O[C@@H](C)/C=C\C(=O)N[C@@H]1C[C@H](C)[C@H](C/C=C(C)/C=C/[C@H]2O[C@](C)(O)CC3(CO3)[C@@H]2O)O[C@@H]1C` (single isomer, unassigned), which Activity (HEK-293T [1]) is on record?
A: Active

Q: What about the Activity (HeLa [2]) of the same molecule?
A: Active

Q: And the Activity [3]?
A: Active

Q: And the Activity [4]?
A: inactive

Q: And the half-life [5]?
A: 45 min

Q: What about the Activity (MCF7 [6]) of the same molecule?
A: Active

Q: What about the Activity [7] of the same molecule?
A: inactive

Q: And the Activity (HeLa [8])?
A: Active

Q: What about the Activity [9] of the same molecule?
A: inactive

Q: What about the Activity (HeLa [10]) of the same molecule?
A: Active

Q: And the Activity (HeLa [11])?
A: Active

Q: What about the Activity (A549 [12]) of the same molecule?
A: Active

Q: And the Activity (HeLa [13])?
A: Active

Q: And the Activity (A549 [14])?
A: Active

Q: And the Activity (HeLa [15])?
A: Active

Q: And the Activity (HEK-293T [16])?
A: Active

Q: And the Activity (HeLa [17])?
A: Active

Q: What about the Activity (HEK-293T [18]) of the same molecule?
A: Active

Q: What about the Activity (MCF7 [19]) of the same molecule?
A: Active

Q: What about the Activity (HeLa [20]) of the same molecule?
A: Active

Q: What about the Activity (HeLa [21]) of the same molecule?
A: Active

Q: What about the Activity (HeLa [22]) of the same molecule?
A: Active

Q: For `CO[C@]1(C)C[C@@]2(CO2)[C@H](OC(C)=O)[C@@H](/C=C/C(C)=C/C[C@@H]2O[C@H](C)[C@H](NC(=O)/C=C\[C@H](C)OC(C)=O)C[C@@H]2C)O1`, which Activity (HeLa [23]) is on record?
A: inactive

Q: What does the source list for `CCC(=C/[C@H](C)C/C=C/C(C)=C/[C@@H](C)C(=O)[C@@H](C)[C@H](O)[C@@H](C)C/C(C)=C/C(=O)O)/C=C/[C@@H]1OC(=O)C=C[C@@H]1C`?
A: Activity (COS-7 [24]): Active; Activity (COS-7 [25]): Active

Q: For `CC(=O)O[C@@H](C)/C=C\C(=O)N[C@@H]1C[C@H](C)[C@H](C/C=C(C)/C=C/[C@H]2O[C@](C)(OCCNC(=O)CCCCCNC(=O)CCCCCNC(=O)CCCC[C@@H]3SC[C@@H]4NC(=O)N[C@@H]43)C[C@@]3(CO3)[C@@H]2O)O[C@@H]1C`, which Activity [26] is on record?
A: Active

Q: What about the Activity [27] of the same molecule?
A: Active

Q: And the Activity (HeLa [28])?
A: Active

Q: And the Activity [29]?
A: Active

Q: What about the Activity [30] of the same molecule?
A: Active
